# Test results published in ChEMBL document CHEMBL1123204, “Nucleosides. 136. Synthesis and antiviral effects of several 1-(2-deoxy-2-fluoro-beta-D-arabinofuranosyl)-5-alkyluracils. Some structure-activity relationships” (J Med Chem, 1986).
# pEC50: −log10 of the molar value.
# Tested on: Vero
# Assay: (§1) Compound was tested for antiviral activity against Herpes simplex virus-1 (Strain F) in vero cells by plaque reduction assay.
# Assay type: functional
# Conditions: Chlorocebus sabaeus, read-out: ED50 (the source's name)
row,SMILES,pEC50
1,CCc1cn([C@@H]2O[C@H](CO)[C@@H](O)[C@@H]2F)c(=O)[nH]c1=O,7.62
2,CC(C)c1cn([C@@H]2O[C@H](CO)[C@@H](O)[C@@H]2F)c(=O)[nH]c1=O,6.00
3,Cc1cn([C@@H]2O[C@H](CO)[C@@H](O)[C@@H]2F)c(=O)[nH]c1=O [5-METHYL-2'-FLUOROARAURACIL],7.74
4,CCC(C)c1cn([C@@H]2O[C@H](CO)[C@@H](O)[C@@H]2F)c(=O)[nH]c1=O (some centres undefined),4.81
5,CCCCc1cn([C@@H]2O[C@H](CO)[C@@H](O)[C@@H]2F)c(=O)[nH]c1=O,4.95
6,CCCc1cn([C@@H]2O[C@H](CO)[C@@H](O)[C@@H]2F)c(=O)[nH]c1=O,6.32
7,CC(C)Cc1cn([C@@H]2O[C@H](CO)[C@@H](O)[C@@H]2F)c(=O)[nH]c1=O,4.54
8,C=CCc1cn([C@@H]2O[C@H](CO)[C@@H](O)[C@@H]2F)c(=O)[nH]c1=O,5.48

# Tested on: Vero
# Assay: as §1
# Assay type: functional, Chlorocebus sabaeus
# Conditions: not given
row,SMILES,ED90
1,CCc1cn([C@@H]2O[C@H](CO)[C@@H](O)[C@@H]2F)c(=O)[nH]c1=O,0.26 µM
2,CC(C)c1cn([C@@H]2O[C@H](CO)[C@@H](O)[C@@H]2F)c(=O)[nH]c1=O,8.7 µM
3,Cc1cn([C@@H]2O[C@H](CO)[C@@H](O)[C@@H]2F)c(=O)[nH]c1=O [5-METHYL-2'-FLUOROARAURACIL],0.047 µM
4,CCC(C)c1cn([C@@H]2O[C@H](CO)[C@@H](O)[C@@H]2F)c(=O)[nH]c1=O (some centres undefined),305 µM
5,CCCCc1cn([C@@H]2O[C@H](CO)[C@@H](O)[C@@H]2F)c(=O)[nH]c1=O,76 µM
6,CCCc1cn([C@@H]2O[C@H](CO)[C@@H](O)[C@@H]2F)c(=O)[nH]c1=O,4.27 µM
7,CC(C)Cc1cn([C@@H]2O[C@H](CO)[C@@H](O)[C@@H]2F)c(=O)[nH]c1=O,92.7 µM
8,C=CCc1cn([C@@H]2O[C@H](CO)[C@@H](O)[C@@H]2F)c(=O)[nH]c1=O,21.3 µM

# Tested on: Vero
# Assay: (§2) Compound was tested for antiviral activity against Herpes simplex virus-2 (Strain G) in vero cells by plaque reduction assay.
# Assay type: functional
# Conditions: Chlorocebus sabaeus, read-out: ED50 (the source's name)
row,SMILES,pEC50
1,CCc1cn([C@@H]2O[C@H](CO)[C@@H](O)[C@@H]2F)c(=O)[nH]c1=O,6.62
2,CC(C)c1cn([C@@H]2O[C@H](CO)[C@@H](O)[C@@H]2F)c(=O)[nH]c1=O,4.89
3,Cc1cn([C@@H]2O[C@H](CO)[C@@H](O)[C@@H]2F)c(=O)[nH]c1=O [5-METHYL-2'-FLUOROARAURACIL],7.64
4,CCC(C)c1cn([C@@H]2O[C@H](CO)[C@@H](O)[C@@H]2F)c(=O)[nH]c1=O (some centres undefined),< 3.40
5,CCCCc1cn([C@@H]2O[C@H](CO)[C@@H](O)[C@@H]2F)c(=O)[nH]c1=O,4.80
6,CCCc1cn([C@@H]2O[C@H](CO)[C@@H](O)[C@@H]2F)c(=O)[nH]c1=O,6.05
7,CC(C)Cc1cn([C@@H]2O[C@H](CO)[C@@H](O)[C@@H]2F)c(=O)[nH]c1=O,3.95
8,C=CCc1cn([C@@H]2O[C@H](CO)[C@@H](O)[C@@H]2F)c(=O)[nH]c1=O,5.22

# Tested on: Vero
# Assay: as §2
# Assay type: functional, Chlorocebus sabaeus
# Conditions: not given
row,SMILES,ED90
1,CCc1cn([C@@H]2O[C@H](CO)[C@@H](O)[C@@H]2F)c(=O)[nH]c1=O,0.96 µM
2,CC(C)c1cn([C@@H]2O[C@H](CO)[C@@H](O)[C@@H]2F)c(=O)[nH]c1=O,72.3 µM
3,Cc1cn([C@@H]2O[C@H](CO)[C@@H](O)[C@@H]2F)c(=O)[nH]c1=O [5-METHYL-2'-FLUOROARAURACIL],0.09 µM
4,CCC(C)c1cn([C@@H]2O[C@H](CO)[C@@H](O)[C@@H]2F)c(=O)[nH]c1=O (some centres undefined),>400 µM
5,CCCCc1cn([C@@H]2O[C@H](CO)[C@@H](O)[C@@H]2F)c(=O)[nH]c1=O,40.3 µM
6,CCCc1cn([C@@H]2O[C@H](CO)[C@@H](O)[C@@H]2F)c(=O)[nH]c1=O,7.58 µM
7,CC(C)Cc1cn([C@@H]2O[C@H](CO)[C@@H](O)[C@@H]2F)c(=O)[nH]c1=O,422 µM
8,C=CCc1cn([C@@H]2O[C@H](CO)[C@@H](O)[C@@H]2F)c(=O)[nH]c1=O,29.7 µM

# Tested on: not listed separately
# Assay: Theuraptic Index: ratio of ID 50 / ED 90 of compound against HSV 2
# Assay type: functional
# Conditions: not given
# In short: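 Index computed as cytotoxic ID50 over antiviral ED90. Antiviral activity was measured against HSV-2 (strain G) by plaque-reduction assay in Vero cells. Cytotoxicity was measured in rapidly dividing Vero cells.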
row,SMILES,TI
1,CCc1cn([C@@H]2O[C@H](CO)[C@@H](O)[C@@H]2F)c(=O)[nH]c1=O,1770
2,CC(C)c1cn([C@@H]2O[C@H](CO)[C@@H](O)[C@@H]2F)c(=O)[nH]c1=O,> 11
3,Cc1cn([C@@H]2O[C@H](CO)[C@@H](O)[C@@H]2F)c(=O)[nH]c1=O [5-METHYL-2'-FLUOROARAURACIL],31
4,CCCCc1cn([C@@H]2O[C@H](CO)[C@@H](O)[C@@H]2F)c(=O)[nH]c1=O,> 20
5,CCCc1cn([C@@H]2O[C@H](CO)[C@@H](O)[C@@H]2F)c(=O)[nH]c1=O,310
6,C=CCc1cn([C@@H]2O[C@H](CO)[C@@H](O)[C@@H]2F)c(=O)[nH]c1=O,52

# Tested on: not listed separately
# Assay: Theuraptic Index: ratio of ID 50 / ED 90 of compound against HSV 1
# Assay type: functional
# Conditions: not given
# In short: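 Index computed as cytotoxic ID50 over antiviral ED90. Antiviral activity was measured against HSV-1 (strain F) by plaque-reduction assay in Vero cells. Cytotoxicity was measured in rapidly dividing Vero cells.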
row,SMILES,TI
1,CCc1cn([C@@H]2O[C@H](CO)[C@@H](O)[C@@H]2F)c(=O)[nH]c1=O,6540
2,CC(C)c1cn([C@@H]2O[C@H](CO)[C@@H](O)[C@@H]2F)c(=O)[nH]c1=O,> 92
3,Cc1cn([C@@H]2O[C@H](CO)[C@@H](O)[C@@H]2F)c(=O)[nH]c1=O [5-METHYL-2'-FLUOROARAURACIL],59
4,CCCCc1cn([C@@H]2O[C@H](CO)[C@@H](O)[C@@H]2F)c(=O)[nH]c1=O,> 11
5,CCCc1cn([C@@H]2O[C@H](CO)[C@@H](O)[C@@H]2F)c(=O)[nH]c1=O,551
6,C=CCc1cn([C@@H]2O[C@H](CO)[C@@H](O)[C@@H]2F)c(=O)[nH]c1=O,73
